Measured values from BindingDB's records for doi:10.1021/np800732n (National Cancer Institute-Frederick, 2010).

Molecular target: Transcription factor Jun (Homo sapiens, UniProt P05412)
Assay: Inhibition of TPA-induced AP1 transfected in HEK293 cells assessed as inhibition of […] reporter activity treated 1 hr before TPA stimulation measured after 18 hrs by luciferase reporter gene assay
In short: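 HEK293 cells were grown in DMEM with 10% FBS at 37 °C and 5% CO2. They were transiently transfected with a luciferase reporter (0.1 µg/well); reporters were AP-1 (four TRE consensus copies from GCN4), NF-κB (five responsive-element copies) or SRE. After 24 h, medium went to DMEM with 0.2% FBS. Cells were pretreated 1 h with compound or DMSO, then given TPA 10 ng/mL for 18 h. Firefly luciferase was read from passive-lysis lysates, TPA alone = 100%, in quadruplicate.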

Sequence of Transcription factor Jun (P05412 whole entry): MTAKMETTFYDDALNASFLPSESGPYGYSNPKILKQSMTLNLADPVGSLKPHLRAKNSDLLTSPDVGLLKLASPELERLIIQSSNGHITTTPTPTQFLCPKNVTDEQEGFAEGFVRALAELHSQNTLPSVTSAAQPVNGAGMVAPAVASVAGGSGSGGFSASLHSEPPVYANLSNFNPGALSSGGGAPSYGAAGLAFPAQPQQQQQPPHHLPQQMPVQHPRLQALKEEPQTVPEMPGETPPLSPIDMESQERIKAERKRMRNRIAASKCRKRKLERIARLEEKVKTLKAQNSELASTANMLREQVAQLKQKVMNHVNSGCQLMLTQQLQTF

Structure (SMILES) | IC50 [nM]
CCC(C)C(=O)O[C@H]1C(=O)O[C@@H]2C[C@H]3C(C)CC(=O)C(=O)[C@]3(C)[C@H]3[C@]4(O)OC[C@]32[C@@H]1[C@@H](C)[C@H]4O (stereo partly drawn) | 32
CC(C)=CC(=O)O[C@@H]1[C@H]2C(C)=C[C@H](O)[C@@H](O)[C@]2(C)[C@H]2[C@]3(O)OC[C@@]24[C@@H]1OC(=O)C[C@H]4[C@@H](C)[C@H]3O [6R-senecionylchaparrin] | 71
CC[C@](C)(O)C(=O)O[C@H]1C(=O)O[C@@H]2C[C@H]3C(C)CC(=O)C(=O)[C@]3(C)[C@H]3[C@@]4(O)OC[C@]32[C@@H]1[C@@H](C)[C@H]4O (stereo partly drawn) [NSC-14975] | 40
